Results pooled from the literature.
Action: inhibitor
LDHA: L-lactate dehydrogenase A chain (LDHA, Homo sapiens, UniProt P00338)
PRMT3: Protein arginine N-methyltransferase 3 (PRMT3, Homo sapiens, UniProt O60678)
PTPN1: Tyrosine-protein phosphatase non-receptor type 1 (PTPN1, Homo sapiens, UniProt P18031)
MAOA: Amine oxidase [flavin-containing] A (MAOA, Homo sapiens, UniProt P21397)

| Structure (SMILES) | target | test | test system | conditions | IC50 |
| --- | --- | --- | --- | --- | --- |
| NS(=O)(=O)c1cccc(Cc2c(-c3ccc(F)c(F)c3)[nH]n(-c3nc(C(=O)O)cs3)c2=O)c1 | LDHA | enzyme activity | – | – | > 50000 nM |
| Nc1ncnc2c1ncn2[C@@H]1O[C@H](CSCCNC(=O)Nc2ccccc2)[C@@H](O)[C@H]1O | PRMT3 | enzyme activity, fluorescence | – | – | 1900 nM |
| CN1C(=O)c2c(nn(Cc3ccc(-c4cccc(F)n4)cc3)c2Nc2ccccc2)N2C1=N[C@@H]1CCC[C@@H]12 | High affinity 3',5'-cyclic-AMP phosphodiesterase 7A (PDE7A, Homo sapiens, UniProt Q13946) | enzyme activity | – | – | > 100 nM |
| COc1cc2c(OC)nc3c4cc5c(cc4cc(OCCCN(C)C)c3c2cc1OC)OCO5 | Tyrosyl-DNA phosphodiesterase 1 (TDP1, Homo sapiens, UniProt Q9NUW8) | enzyme activity, fluorescence | – | – | 1700 nM |
| CC[C@@H](C(=O)Nc1ccc(C(N)=O)c(F)c1)n1cc(OC)c(-c2cc(Cl)ccc2-n2cc(C(F)(F)F)nn2)cc1=O | Coagulation factor IX (F9, Homo sapiens, UniProt P00740) | enzyme activity | – | – | 2200 nM |
| N[C@@H](Cc1ccc(C(F)(F)P(=O)(O)O)cc1)C(=O)O | PTPN1 | enzyme activity, absorbance | – | – | 500000 nM |
| CCCCN1/C(=C/C=C(Br)/C=C/C2=[N+](CCCC)c3ccc(Br)cc3C2(C)C)C(C)(C)c2cc(Br)ccc21 | PRMT3 | enzyme activity, radiometric | – | – | 4090 nM |
| CCOC(F)(F)c1nnc2cnc(-c3cnc(OCC(F)(F)F)c(F)c3)cn12 | Sodium channel protein type 1 subunit alpha (SCN1A, Homo sapiens, UniProt P35498) | ion current, patch clamp | – | – | 683 nM |
| CCS(=O)(=O)N1CC(CC#N)(n2cc(-c3ncnc4[nH]ccc34)cn2)C1 | Broad substrate specificity ATP-binding cassette transporter ABCG2 (ABCG2, Homo sapiens, UniProt Q9UNQ0) | transporter uptake, radiometric | Sf9 | 0.75 min, cell membranes | 50300 nM |
| O=C(Nc1cccc(NS(=O)(=O)c2ccc3oc4cc([N+](=O)[O-])ccc4c3c2)c1)C1(O)CC1 | LDHA | enzyme activity | – | – | 757 nM |
| O=C(O)CCc1nc(-c2ccccc2)c(-c2ccccc2)o1 | Solute carrier family 22 member 6 (SLC22A6, Homo sapiens, UniProt Q4U2R8) | transporter uptake | – | – | 891 nM |
| CC(C)(C)OC(=O)N1CCN(C(=O)C(=O)CC(=O)c2cccc(N(Cc3ccccc3)Cc3ccccc3)c2)CC1 | PTPN1 | enzyme activity, absorbance | – | pH 7 | 9200 nM |
| C#Cc1ccc(C(=O)C2=C(C)C(=O)c3ccccc3C2=O)cc1 | Glutathione reductase, mitochondrial (GSR, Homo sapiens, UniProt P00390) | enzyme activity | – | pH 6.9 | 600 nM |
| CNC(=O)c1cc2c(Oc3ccc(NC(=O)C4(C(=O)Nc5ccc(F)cc5)CC4)cc3)ccnc2cc1OC | Receptor-interacting serine/threonine-protein kinase 2 (RIPK2, Homo sapiens, UniProt O43353) | enzyme activity, radiometric | – | – | 17 nM |
| CC1=C[C@@]2(C[C@H](C)[C@H]3CC=C(C)C(=O)[C@@H]3O2)OC1=O | PTPN1 | enzyme activity | – | – | > 500000 nM |
| O=C1C[C@@H](c2cc(O)cc(O)c2)Oc2cc(O)ccc21 | MAOA | enzyme activity | – | – | 13600 nM |
| Nc1ncnc2c1ncn2[C@@H]1O[C@H](CSCCNC(=O)Nc2ccc(F)cc2)[C@@H](O)[C@H]1O | PRMT3 | enzyme activity, fluorescence | – | – | 2000 nM |
| O=C(Nc1ccc([N+](=O)[O-])cc1[N+](=O)[O-])c1ccccc1 | MAOA | enzyme activity | – | – | 126 nM |
| C[C@@H]1O[C@@H](O[C@@H]2[C@@H](O)[C@H](OCCc3ccc(O)c(O)c3)O[C@H](CO)[C@H]2OC(=O)/C=C/c2ccc(O)c(O)c2)[C@H](O)[C@H](O)[C@H]1O | LDHA | enzyme activity | – | pH 7.4 | > 500000 nM |
